Results published in ChEMBL document CHEMBL1221316, “Synthesis of new oxathiazinane dioxides and their in vitro cancer cell growth inhibitory activity” (Bioorg Med Chem Lett, 2010).

How the values were obtained:
SK-BR-3 [1] = assay: Cytotoxicity against human SKBR3 cells assessed as cell viability at 12.5 uM after 72 hrs by MTS assay; format: functional; conditions: SK-BR-3, 72 h, read-out: Activity
Method in brief: (§1)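 SKBR3 breast cancer cells were exposed to compound for 72 h. Viability was measured by MTS and reported as % viability at each of five concentrations: 6.25, 12.5, 25, 50 and 100. A viability-versus-concentration plot was also made.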

SK-BR-3 [2] = assay: Cytotoxicity against human SKBR3 cells assessed as cell viability at 25 uM after 72 hrs by MTS assay; format: functional; conditions: SK-BR-3, 72 h, read-out: Activity; method in brief: as §1
SK-BR-3 [3] = assay: Cytotoxicity against human SKBR3 cells assessed as cell viability at 6.25 uM after 72 hrs by MTS assay; format: functional; conditions: SK-BR-3, 72 h, read-out: Activity; method in brief: as §1
SK-BR-3 [4] = assay: Cytotoxicity against human SKBR3 cells assessed as cell viability at 100 uM after 72 hrs by MTS assay; format: functional; conditions: SK-BR-3, 72 h, read-out: Activity; method in brief: as §1
SK-BR-3 [5] = assay: Cytotoxicity against human SKBR3 cells assessed as cell viability at 50 uM after 72 hrs by MTS assay; format: functional; conditions: SK-BR-3, 72 h, read-out: Activity; method in brief: as §1
SK-BR-3 [6] = assay: Cytotoxicity against human SKBR3 cells after 72 hrs by MTS assay; format: functional, cell-based; conditions: SK-BR-3, 72 h; method in brief: as §1

Row | SMILES | viability at 12.5 µM (SK-BR-3 [1]) [%] | viability at 25 µM (SK-BR-3 [2]) [%] | viability at 6.25 µM (SK-BR-3 [3]) [%] | viability at 100 µM (SK-BR-3 [4]) [%] | viability at 50 µM (SK-BR-3 [5]) [%] | IC50 (SK-BR-3 [6]) [µM]
1 | O=S1(=O)COC[C@@H](COCc2ccccc2)N1 | 100 | 100 | 100 | 16 | 80 | 
2 | O=S1(=O)COC[C@H](COCc2ccccc2)N1 | 94 | 78 | 100 | 22 | 51 | 
3 | O=S1(=O)COC[C@@H](COCc2ccc(-c3ccccc3)cc2)N1 | 75 | 75 | 75 | 46 | 44 | 
4 | O=S1(=O)COC[C@@H](COCc2ccc(-c3ccc(CBr)cc3)cc2)N1 | 34 | 10 | 66 | 10 | 10 | 10
5 | O=S1(=O)COC[C@H](COCc2ccc(-c3ccc(CBr)cc3)cc2)N1 | 81 | 26 | 99 | 20 | 18 | 10
6 | O=S1(=O)COC[C@@H](COCc2ccccc2)N1Cc1ccccc1 | 82 | 88 | 89 | 82 | 83 | 
7 | O=S1(=O)COC[C@H](COCc2ccccc2)N1Cc1ccccc1 | 80 | 82 | 81 | 96 | 87 | 
8 | CCCCCCCC/C=C\CCCCCCCCOC[C@@H]1COCS(=O)(=O)N1Cc1ccccc1 | 100 | 99 | 100 | 100 | 100 | 
9 | CCCCCCCC/C=C\CCCCCCCCOC[C@H]1COCS(=O)(=O)N1Cc1ccccc1 | 81 | 81 | 71 | 96 | 82 | 
10 | O=S1(=O)COC[C@@H](COCc2ccc(F)cc2)N1Cc1ccccc1 | 86 | 88 | 93 | 96 | 99 | 
11 | COc1cccc(COC[C@@H]2COCS(=O)(=O)N2Cc2ccccc2)c1 | 100 | 100 | 100 | 89 | 96 | 
12 | O=C(OC[C@@H]1COCS(=O)(=O)N1Cc1ccccc1)c1ccccc1 | 98 | 88 | 81 | 100 | 89 | 
13 | CN1[C@H](COCc2ccccc2)COCS1(=O)=O | 81 | 88 | 85 | 82 | 83 | 
14 | CCCCCCCC/C=C\CCCCCCCCOC[C@@H]1COCS(=O)(=O)N1C | 71 | 65 | 72 | 65 | 65 | 
15 | CN1[C@H](COCc2ccc(-c3ccccc3)cc2)COCS1(=O)=O | 66 | 60 | 89 | 52 | 61 | 
16 | CN1[C@H](COCc2ccc3ccccc3c2)COCS1(=O)=O | 82 | 73 | 81 | 74 | 74 | 
